In ChEMBL document CHEMBL2331476, “A novel semisynthetic flavonoid 7-O-galloyltaxifolin upregulates heme oxygenase-1 in RAW264.7 cells via MAPK/Nrf2 pathway” (J Med Chem, 2013):

Target: T1, Nuclear factor erythroid 2-related factor 2 (Mus musculus) (UniProt Q60795)
T1 sequence (whole entry): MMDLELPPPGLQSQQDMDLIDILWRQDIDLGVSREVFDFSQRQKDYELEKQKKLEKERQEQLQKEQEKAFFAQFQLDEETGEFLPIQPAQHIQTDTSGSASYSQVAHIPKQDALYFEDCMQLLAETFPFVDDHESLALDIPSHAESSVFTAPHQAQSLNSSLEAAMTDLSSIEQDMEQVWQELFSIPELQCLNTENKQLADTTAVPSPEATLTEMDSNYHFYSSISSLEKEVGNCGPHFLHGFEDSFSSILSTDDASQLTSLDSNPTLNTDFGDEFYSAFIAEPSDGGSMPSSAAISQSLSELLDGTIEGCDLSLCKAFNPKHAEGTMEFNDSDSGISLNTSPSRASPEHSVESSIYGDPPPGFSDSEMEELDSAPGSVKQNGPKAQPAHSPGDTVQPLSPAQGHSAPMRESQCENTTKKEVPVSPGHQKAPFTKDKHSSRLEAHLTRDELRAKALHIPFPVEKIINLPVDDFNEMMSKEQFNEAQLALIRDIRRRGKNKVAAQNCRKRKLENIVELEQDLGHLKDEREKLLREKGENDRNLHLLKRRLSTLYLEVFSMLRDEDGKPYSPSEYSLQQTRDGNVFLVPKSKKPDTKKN
Assay: Activation of Nrf2 in mouse RAW264.7 cells assessed as upregulation of Hmox1 gene expression at 50 uM after 6 hrs by real-time PCR analysis relative to GAPDH mRNA expression
Type: cell-based
Procedure, shortened: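 Serum-starved RAW264.7 cells were exposed for 6 h in serum-free medium against a 0.1% DMSO control. Total RNA (2 μg) was reverse-transcribed, then TaqMan qPCR run for Hmox1 and Gapdh over 40 cycles. Crossing points were taken by second-derivative maximum, and fold change calculated by the 2^−ΔΔCT method normalized to Gapdh. Mean ± SD of three experiments.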

fold change (FC): 13.4
Structure (SMILES): O=C(Oc1cc(O)c2c(c1)O[C@H](c1ccc(O)c(O)c1)[C@@H](O)C2=O)c1cc(O)c(O)c(O)c1
